Test: Toxicity liver stage against HepG2, at 10uM
Format: cell-based
Set-up: test concentration 10 uM, cell line HepG2-A16-CD81EGFP
Conditions: human, HepG2-A16-CD81EGFP cells; read-out: INHIBITION
Method in brief: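 Uninfected HepG2-A16-CD81EGFP cells, 3 × 10^3 per well, 1536-well, plated on prespotted compound at 10 μM final, parasite-free screening media added to match infected plates; puromycin 10 μM positive, DMSO 0.5% negative; run in parallel with 48 h PbLuc assay at 37 °C, 5% CO2; viability by CellTiter-Glo luminescence, normalized to controls.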

Row | SMILES | cytotoxicity at 10 µM [%]
1 | c1ccc(-c2noc([C@@H]3Cc4nc[nH]c4CN3)n2)cc1 | -4.26
2 | CN(CCc1ccccn1)C(=O)c1cnn(-c2ccccc2F)c1N | -4.85
3 | CC(C)CCNC(=O)c1csc(NC2CC2)n1 | -0.243
4 | COc1cccc2c1ccn2CCNC(=O)CC(C)C | 4.38
5 | O=C(CC1CCCC1)NCCS(=O)(=O)N1CCN(c2ncccn2)CC1 | -1
6 | Cc1nsc(C(=O)NCCc2ccccc2)n1 | 4.28
7 | O=C(CCO)N1C[C@H]2CN(c3ccccc3)C(=O)[C@H]2C1 | 1.35
8 | CNC(=O)c1nc2c(s1)CCN(C(=O)c1cccc(OC)c1)CC2 | 9.84
9 | CCOCC(=O)N1CCCn2c(CN3CCOCC3)nnc2C1 | -132
10 | N#Cc1cccc(N2CCCC3(C2)CN(c2nncs2)CCO3)c1 (configuration not stated) | 0.922
11 | Cn1nc(C#N)c2c1CN(C(=O)c1ccco1)CCC2 | -133
12 | Cc1ccc(Cl)cc1NC(=O)Cn1cc(C(=O)O)ccc1=O | -1.45
13 | COc1cccc(-c2cc(C(=O)NCCCn3nc(C)cc3C)[nH]n2)c1 | -5.86
14 | CCOC(=O)Cc1n[nH]c(-c2cncc(Br)c2)n1 | 3.24
15 | O=C(c1ccc(-c2ccc(O)nc2)s1)N1CCCCC1 | 3.35
16 | COC(C)C(=O)N(CC(N)=O)Cc1cccc(Oc2ccccc2)c1 (configuration not stated) | 1.46
17 | N#Cc1cnc2cc(F)cc(F)c2c1NC1CCN(CC(N)=O)CC1 | 0
18 | CS(=O)(=O)N1CCN(C(=O)CCC2CCCO2)CC1 (configuration not stated) | 0.815
19 | CNC(=O)CN1CCC(CN(C)CCSc2ccccc2)CC1 | -0.488
20 | Cn1ccnc1CN1CCCC1CCc1ccccc1 (configuration not stated) | 13.8
21 | COCc1ccccc1NC(=O)CCNC(=O)c1ccoc1 | -3.94
22 | CC(CNC(=O)c1ccco1)N1CCc2sccc2C1 (configuration not stated) | 0.107
23 | NC(=O)CSc1ccccc1NCc1nc(Cc2ccccc2)no1 | 7.04

Row | SMILES | cytotoxicity at 10 µM [%]
24 | Cc1cc(CNC(=O)NCC(O)c2cccc(F)c2)no1 (configuration not stated) | 3.1
25 | COC1CCN(c2ccc(F)cc2CN(C)C(=O)c2cc[nH]n2)CC1 | -4.32
26 | COCCSCC(=O)NCc1ccc(N(C)C)cc1 | 19
27 | CCc1ccc(S(=O)(=O)Nc2ccn(CC(=O)OC)n2)cc1 | 7.22
28 | CCC(C)NC(=O)c1cncc(Br)c1 (configuration not stated) | 1.24
29 | O=C(CS(=O)(=O)c1ncccc1Cl)NC1CCCc2ccccc21 (configuration not stated) | -7.69
30 | N#Cc1cnc(NC2CCN(C(=O)C3CCCCC3)CC2)c(Cl)c1 | -3.75
31 | CCCOCC(=O)Nc1ncc(I)cc1C | 1.46
32 | O=C(NCC(O)c1ccc(F)cc1F)c1ccccc1 (configuration not stated) | 4.15
33 | Cc1cccc(C(=O)NCC(O)c2ccc(F)cc2F)c1 (configuration not stated) | 6.27
34 | CCC(C)NC(=O)c1ccc(CNC(=O)COC)cc1 (configuration not stated) | 10.7
35 | CC(C)c1cc(C(=O)NCc2nc(-c3ccc(F)cc3)n[nH]2)n[nH]1 | -1.75
36 | CC(Cn1ccnc1)NS(=O)(=O)c1ccc(F)c(Cl)c1 (configuration not stated) | 9.25
37 | Cc1ccc(Nc2c(C#N)c(=O)n(C)c(=O)n2C)cc1F | -4.99
38 | N#Cc1ccnc(N2CCN(CC(O)c3ccccc3)CC2)c1 (configuration not stated) | 0.587
39 | Cc1ccc(S(=O)(=O)NC2CCC(=O)NC2)cc1Br (configuration not stated) | -2.38
40 | Cc1cc(NC(=O)c2ccc(Br)cc2F)n(C)n1 | 3.42
41 | Cc1ccc(C(=O)Nc2ccc(N(C)C)cn2)n1C | -2.48
42 | CCN(CC)C(=O)CN(C)CCn1nc2ccccn2c1=O | -149
43 | CCC(=O)Nc1ccc(C(C)NC(=O)COC)cc1 (configuration not stated) | -145
44 | COCCOCC(=O)Nc1ccc(C)cc1Cl | 1.85
45 | Fc1ccc(C2CCCN2Cc2nnnn2C2CC2)cc1 (configuration not stated) | 15.5
46 | CC(C)N(CCC#N)C(=O)c1cnc(-c2ccc3c(c2)OCO3)s1 | 0.247

Row | SMILES | cytotoxicity at 10 µM [%]
47 | Cc1cc(N(C)C)nc(N2CCN(C(C)c3nc(C)no3)CC2)n1 (configuration not stated) | 2.33
48 | COc1cc(C)nc(N2CCN(C(C)c3nc(C)no3)CC2)n1 (configuration not stated) | 3.55
49 | O=S(=O)(NCCN1CC=CC1)c1ccc(Cl)cc1 | -6.04
50 | CS(=O)(=O)CCOCCNc1ccc(C#N)cc1F | -3.34
51 | O=C(NCC1CCOC1)c1csc(Cc2ccccc2)n1 (configuration not stated) | -118
52 | O=C(CCc1ccccn1)N1CCSC2(CCCCC2)C1 | 0.547
53 | CN(C)c1ccc(NC(=O)NCc2cccs2)cn1 | -1.15
54 | O=C(c1cc(F)ccc1O)N1CCN(C2CCSC2)CC1 (configuration not stated) | 0.773
55 | Cc1ccc(NC(=O)CS(=O)(=O)NC2CCC(C)CC2)nc1 (configuration not stated) | -9.24
56 | CCCn1nc(-c2nc(COc3ccccc3)no2)ccc1=O | -2.74
57 | O=C1NCCCc2[nH]c(-c3nc(C4CCCCC4)no3)nc21 | -0.627
58 | Cn1ccc2c(-c3cc(N4CCCCC4)ncn3)ccnc21 | -3.46
59 | COCCCN1CCCC2(CCN(S(=O)(=O)c3cccnc3)C2)C1=O (configuration not stated) | 8.21
60 | O=C(C1CC1)N1CCc2[nH]cnc2C12CCN(C1CCOCC1)CC2 | -1.16
61 | Cc1nccc(N2C[C@H](NC(=O)CNS(C)(=O)=O)[C@@H](C3CC3)C2)n1 | -13.8
62 | Cc1c(-c2nnc(SCC(=O)O)n2C(C)c2ccccc2)cnn1C (configuration not stated) | -5.43
63 | COc1ccccc1OCc1cc(C(=O)N2CCC(NC(C)=O)C2)n[nH]1 (configuration not stated) | -4.26
64 | COc1ccc(-c2ccc(C(=O)N3CCOCC3CC(N)=O)o2)cc1 (configuration not stated) | 3.16
65 | CCCc1nc(C)cc(N2CCC3(CCC(=O)N(CCO)C3)CC2)n1 | -6.71
66 | O=C(CN1CCCC1c1nc(-c2ccccn2)no1)N1CCOCC1 (configuration not stated) | 6.08
67 | COCc1ccc(C(=O)N2CCc3c(ncnc3N3CCOCC3)C2)o1 | -2.17
68 | CCc1nn(C)c(Cl)c1CN1CCC2(C1)CN(C)C(=O)O2 (configuration not stated) | 1.95
69 | CC1(C)OC(=O)N(CC(=O)N2CCC(c3ccccc3F)C2)C1=O (configuration not stated) | 0.189

Row | SMILES | cytotoxicity at 10 µM [%]
70 | CSc1ccc(-c2nc(CN3CCC(CN)C3)c(C)o2)cc1 (configuration not stated) | -2.65
71 | CCN(Cc1cccc(C(=O)Nc2ncc(C)s2)c1)[C@H]1COC[C@@H]1O | -2.61
72 | CCC(CO)N(Cc1ccsc1)Cc1ccccc1C(=O)O (configuration not stated) | -14.4
73 | O=c1c2cccc(F)c2ncn1CCN1CCNCC1 | -0.812
74 | O=C(c1cncc(N2CCC3(CCCNC3)C2)n1)N1CCCC1 (configuration not stated) | -4.15
75 | Cc1nc(NCC23CCCN2CCC3)cc(C2CCCNC2)n1 (configuration not stated) | 7.54
76 | CCCc1nnc(NC2CCN(C3CCSCC3)CC2)o1 | -1.38
77 | COc1ncccc1-c1nc(-c2ccccn2)nn1C1CCN(C)CC1 | -4.52
78 | Cc1c(CNC(=O)c2cn(CCC3CCCCN3)nn2)cnn1C (configuration not stated) | -3.44
79 | Cc1cc(N2CCCC(O)(CN(C)C)CC2)nc(-c2ccccc2)n1 (configuration not stated) | -9.41
80 | COc1ccc(F)c(-c2cc(NCCO)nc(N)n2)c1 | -1.21
81 | COc1ccccc1Oc1ncccc1CNC(=O)[C@@H](N)CCO | -17.5
82 | CCN(CC)C(CNS(=O)(=O)NCc1ccccc1)c1ccco1 (configuration not stated) | 1.53
83 | Cc1nc(C(C)NC(=O)COc2ccc(F)cc2)n[nH]1 (configuration not stated) | 6.39
84 | O=C1O[C@@H]2CN(CCc3ccccc3)C[C@@H]2N1CCCN1CCOCC1 | -3.2
85 | Cc1cc(C)c(C(=O)N2CCOCC2c2c(C)nn(C)c2C)o1 (configuration not stated) | -2.48
86 | CC(C)(C)c1ncc(C(=O)NCCNC(=O)c2cccs2)s1 | -1.56
87 | COc1c(CNCCNC(=O)c2cccs2)c(C)nn1C | -0.373
88 | CS(=O)(=O)NC1CCCN(C(=O)COCc2ccccc2)C1 (configuration not stated) | -5.28
89 | O=C(Cn1nc(-c2ccc(F)cc2)oc1=O)NCc1ccccc1F | -9.04
90 | CN(CC(=O)N1CCCCC1Cn1cccn1)C1CC1 (configuration not stated) | -3.45
91 | CN(CC(=O)NCc1cccnc1N1CCCCC1)C(=O)c1cccs1 | -14.8
92 | CCn1cnnc1CNC(=O)N1CCC(CN2CCCCCC2)CC1 | -8.57

Row | SMILES | cytotoxicity at 10 µM [%]
93 | O=C(c1cccc(F)c1)N1CCCN(Cc2cscn2)CC1 | -3.13
94 | Cc1cnn(CC2CCCN2C(=O)c2ccc(F)cc2Cl)c1 (configuration not stated) | 2.99
95 | c1cnn(CC2CN(CC3CCCCC3)CCO2)c1 (configuration not stated) | -7.85
96 | CC(C)Oc1ccc(C(=O)N2CCC(Nc3cccnn3)CC2)cn1 | -31
97 | CN(C)CCNC(=O)c1sc2ccccc2c1C1CCC(CN)CC1 (configuration not stated) | -15.3
98 | Cc1cccc(C(=O)N2C[C@@H]3COC[C@@H](CC(=O)N4CCCC4)[C@@H]3C2)n1 | -120
99 | CN(Cc1ccco1)C1CCC12CCN(C(=O)c1ccco1)CC2 (configuration not stated) | -10.9
100 | COCc1cnc2n1CCN(C1CCCC1)C2C (configuration not stated) | 9.13
101 | CN(C)[C@@H]1CN(C(=O)c2ccc(C#N)cc2)[C@@H]2CCCO[C@H]12 | -146
102 | O=C1[C@H]2CN(Cc3ccc(F)cc3)C[C@H]2CN1c1cncnc1 | -2.32
103 | Cc1cccc(NC(=O)C2CCc3ccccc3N2)c1 (configuration not stated) | -5.92
104 | Cc1noc(C)c1CN1CCO[C@H]2[C@H](Oc3ccccn3)CC[C@@H]21 | -6.69
105 | CC(C)N1[C@H](CN2CCCC2)C[C@@H]2CN(Cc3ccoc3)CC[C@@H]21 | -157
106 | Cc1ccc2c(n1)N(CCn1cccn1)CCN(S(C)(=O)=O)C2 | 13.5
107 | O=C(c1ccc[nH]1)N1CC[C@@H](OCC2CC2)[C@@H]1Cc1cccnc1 | 0.878
108 | CC[C@@H]1N(Cc2ccc(F)cc2)CCC[C@]12CCC(=O)N2CCOC | 11.5
109 | O=C(c1cnc2ccccc2c1)N1CCC2(CCN2c2ncccn2)C1 (configuration not stated) | -122
110 | COc1ccccc1CN1CC[C@]2(C[C@@H](OC)CO2)C1 | -5.35
111 | CN(C)CCn1c2c(ccc1=O)CCN(C(=O)c1ccoc1)CC2 | 6.2
112 | Cc1ccc(C)c(CN2C[C@@H]3CC[C@H]2CN(C(=O)c2cccnc2)C3)c1 | 3.41
